The text below walks through data of ChEMBL document CHEMBL5104225, “Synthesis and structure-activity relationship studies of N-terminal analogues of the lipopeptide antibiotics brevicidine and laterocidine” (RSC Med Chem, 2022).

Values after ≈ are worked out from the molar mass of the structure shown. Bridge positions count the residues as written; N and C are the ends. Square brackets hold non-standard residues; d marks the D form. Peptide text beside a SMILES is read from it. * marks the point of attachment. ξ: configuration not given here. Octanoyl(7-Me) = CC(C)CCCCCC(=O)*; Palmitoyl = CCCCCCCCCCCCCCCC(=O)*; Hexanoyl(4ξ-Me) = CCC(C)CCC(=O)*; Myristoyl = CCCCCCCCCCCCCC(=O)*; dOrn = NCCC[C@@H](N)C(=O)O; Octanoyl = CCCCCCCC(=O)*; Orn = NCCC[C@H](N)C(=O)O

The subject of data set [1] is Escherichia coli. Description: Antibacterial activity against Escherichia coli ATCC 25922 assessed as inhibition of bacterial growth incubated for 18 hrs by CLSI protocol based method. The class given is functional. In outline: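 Broth microdilution MIC. Strain streaked from glycerol stock on sheep blood agar (16 h, 37 °C); a colony was grown in TSB at 37 °C, 220 rpm, to OD600 about 0.5. Cells were diluted in MHB to 2×10^5 CFU/mL and added 1:1 to serial dilutions in MHB in polypropylene plates.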

Data set [2] concerns Escherichia coli. Description: Antibacterial activity against colistin-resistant Escherichia coli ATCC 25922 carrying MCR-1 gene assessed as inhibition of bacterial growth incubated for 18 hrs by CLSI protocol based method. The class given is functional. A digest of the protocol: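 Broth microdilution MIC. MCR-1 strain grown from glycerol stock in TSB with kanamycin (16 h, 37 °C, 220 rpm), diluted 100-fold in the same medium and grown to OD600 about 0.5. Cells were diluted in MHB to 2×10^5 CFU/mL and added 1:1 to serial dilutions in MHB. Incubated 18 h, 37 °C, 600 rpm; visual lowest no-growth concentration; three technical replicates.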

A further data set concerns Klebsiella pneumoniae. Description: Antibacterial activity against Klebsiella pneumoniae ATCC 13883 assessed as inhibition of bacterial growth incubated for 18 hrs by CLSI protocol based method. The class given is functional. A digest of the protocol: (§1)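 Single colonies from blood agar (16 h, 37 °C) grown in TSB at 37 °C, 220 rpm to OD600 ~0.5, then diluted in MHB to 2×10^5 CFU/mL. Mixed with serial MHB dilutions of DMSO stocks in polypropylene plates, sealed, and incubated 18 h at 37 °C, 600 rpm. MIC was taken as the lowest concentration with no visible growth; three technical replicates.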

Another data set has as its system Acinetobacter baumannii. Kind of data set: Antibacterial activity against Acinetobacter baumannii ATCC 17961 assessed as inhibition of bacterial growth incubated for 18 hrs by CLSI protocol based method. The class given is functional. In outline: as §1
A further data set has as its system Pseudomonas aeruginosa. Description: Antibacterial activity against Pseudomonas aeruginosa PAO1 assessed as inhibition of bacterial growth incubated for 18 hrs by CLSI protocol based method. The class given is functional. In outline: as §1
The subject of a further data set is Staphylococcus aureus. Description: Antibacterial activity against Staphylococcus aureus USA300 assessed as inhibition of bacterial growth incubated for 18 hrs by CLSI protocol based method. The class given is functional. A digest of the protocol: as §1
The subject of the next data set is Erythrocyte. Description: Hemolytic activity in sheep red blood cell assessed as hemolysis at 64 ug/ml incubated for 1 hrs relative to control. The class given is toxicity, cell-based, Ovis aries. To be noted: at 64 µg/mL. A digest of the protocol: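 Defibrinated sheep erythrocytes were washed five times in PBS with 0.002% Tween20 and normalized so the positive control read 2.5–3.0 at 415 nm. Cells were mixed with peptide at 64 µg/mL and held 1 h at 37 °C, shaking 500 rpm, then centrifuged. Supernatant A415 was background-corrected against buffer and expressed as % of 0.1% Triton X-100. Run in triplicate.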

A word on the MIC: it is the lowest concentration found to suppress growth.

On to `CCCCCCCCCCCCCC(=O)N[C@H](CC(N)=O)C(=O)N[C@H](Cc1ccc(O)cc1)C(=O)N[C@H](Cc1c[nH]c2ccccc12)C(=O)N[C@H](CCCN)C(=O)N[C@@H](CCCN)C(=O)NCC(=O)N[C@H](CCCN)C(=O)N[C@@H](Cc1c[nH]c2ccccc12)C(=O)N[C@@H]1C(=O)N[C@@H]([C@@H](C)CC)C(=O)NCC(=O)N[C@@H](CO)C(=O)O[C@@H]1C` (Myristoyl-[dN][dY][dW][dOrn][Orn]G[dOrn]WTIGS; ester 9-C), for which the MIC was 16 µg/mL (≈ 9.89 µM) in the data set with Escherichia coli [1]; 16 µg/mL (≈ 9.89 µM) in the data set on Escherichia coli [2]; 32 µg/mL (≈ 19.8 µM) with Klebsiella pneumoniae; 4 µg/mL (≈ 2.47 µM) in the data set with Acinetobacter baumannii; 32 µg/mL (≈ 19.8 µM) with Pseudomonas aeruginosa; greater than 32 µg/mL in the data set with Staphylococcus aureus.

`CCCCCCCCCCCCCC(=O)N[C@H](CO)C(=O)N[C@H](Cc1ccc(O)cc1)C(=O)N[C@H](Cc1c[nH]c2ccccc12)C(=O)N[C@H](CCCN)C(=O)N[C@@H](CCCN)C(=O)NCC(=O)N[C@H](CCCN)C(=O)N[C@@H](Cc1c[nH]c2ccccc12)C(=O)N[C@@H]1C(=O)N[C@@H]([C@@H](C)CC)C(=O)N[C@@H](CC(N)=O)C(=O)NCC(=O)NCC(=O)O[C@@H]1C` (Myristoyl-[dS][dY][dW][dOrn][Orn]G[dOrn]WTINGG; ester 9-C): the minimal inhibitory concentration (MIC) was determined as 8 µg/mL (≈ 4.78 µM) in the data set with Escherichia coli [1]; 8 µg/mL (≈ 4.78 µM) in the data set with Escherichia coli [2]; 8 µg/mL (≈ 4.78 µM) in the data set with Klebsiella pneumoniae; 2 µg/mL (≈ 1.19 µM) in the data set with Acinetobacter baumannii; 8 µg/mL (≈ 4.78 µM) with Pseudomonas aeruginosa; 16 µg/mL (≈ 9.55 µM) in the data set with Staphylococcus aureus.

With `CCCCCCCC(=O)N[C@H](CC(N)=O)C(=O)N[C@H](Cc1ccc(O)cc1)C(=O)N[C@H](Cc1c[nH]c2ccccc12)C(=O)N[C@H](CCCN)C(=O)N[C@@H](CCCN)C(=O)NCC(=O)N[C@H](CCCN)C(=O)N[C@@H](Cc1c[nH]c2ccccc12)C(=O)N[C@@H]1C(=O)N[C@@H]([C@@H](C)CC)C(=O)NCC(=O)N[C@@H](CO)C(=O)O[C@@H]1C` (Octanoyl-[dN][dY][dW][dOrn][Orn]G[dOrn]WTIGS; ester 9-C), the MIC in the data set with Escherichia coli [1] was 16 µg/mL (≈ 10.4 µM); in the data set on Escherichia coli [2], 16 µg/mL (≈ 10.4 µM); in the data set on Klebsiella pneumoniae it was 16 µg/mL (≈ 10.4 µM); in the data set with Acinetobacter baumannii, 16 µg/mL (≈ 10.4 µM); in the data set on Pseudomonas aeruginosa, 8 µg/mL (≈ 5.22 µM); in the data set on Staphylococcus aureus, greater than 32 µg/mL.

For the molecule `CCCCCCCC(=O)N[C@H](CO)C(=O)N[C@H](Cc1ccc(O)cc1)C(=O)N[C@H](Cc1c[nH]c2ccccc12)C(=O)N[C@H](CCCN)C(=O)N[C@@H](CCCN)C(=O)NCC(=O)N[C@H](CCCN)C(=O)N[C@@H](Cc1c[nH]c2ccccc12)C(=O)N[C@@H]1C(=O)N[C@@H]([C@@H](C)CC)C(=O)N[C@@H](CC(N)=O)C(=O)NCC(=O)NCC(=O)O[C@@H]1C` (Octanoyl-[dS][dY][dW][dOrn][Orn]G[dOrn]WTINGG; ester 9-C), the MIC was 2 µg/mL (≈ 1.26 µM) with Escherichia coli [1]; 2 µg/mL (≈ 1.26 µM) in the data set on Escherichia coli [2]; 2 µg/mL (≈ 1.26 µM) in the data set with Klebsiella pneumoniae; 4 µg/mL (≈ 2.51 µM) with Acinetobacter baumannii; 2 µg/mL (≈ 1.26 µM) with Pseudomonas aeruginosa; greater than 32 µg/mL in the data set on Staphylococcus aureus.

With `CCCCCCCCCCCCCCCC(=O)N[C@H](CO)C(=O)N[C@H](Cc1ccc(O)cc1)C(=O)N[C@H](Cc1c[nH]c2ccccc12)C(=O)N[C@H](CCCN)C(=O)N[C@@H](CCCN)C(=O)NCC(=O)N[C@H](CCCN)C(=O)N[C@@H](Cc1c[nH]c2ccccc12)C(=O)N[C@@H]1C(=O)N[C@@H]([C@@H](C)CC)C(=O)N[C@@H](CC(N)=O)C(=O)NCC(=O)NCC(=O)O[C@@H]1C` (Palmitoyl-[dS][dY][dW][dOrn][Orn]G[dOrn]WTINGG; ester 9-C), the MIC in the data set with Escherichia coli [1] was 32 µg/mL (≈ 18.8 µM); in the data set with Escherichia coli [2], 32 µg/mL (≈ 18.8 µM); in the data set with Klebsiella pneumoniae it was greater than 32 µg/mL; in the data set on Acinetobacter baumannii, 4 µg/mL (≈ 2.35 µM); in the data set on Pseudomonas aeruginosa, 32 µg/mL (≈ 18.8 µM); in the data set with Staphylococcus aureus it was 32 µg/mL (≈ 18.8 µM).

In the case of `CCC(C)CCC(=O)N[C@H](CC(N)=O)C(=O)N[C@H](Cc1ccc(O)cc1)C(=O)N[C@H](Cc1c[nH]c2ccccc12)C(=O)N[C@H](CCCN)C(=O)N[C@@H](CCCN)C(=O)NCC(=O)N[C@H](CCCN)C(=O)N[C@@H](Cc1c[nH]c2ccccc12)C(=O)N[C@@H]1C(=O)N[C@@H]([C@@H](C)CC)C(=O)NCC(=O)N[C@@H](CO)C(=O)O[C@@H]1C` (some centres undefined) ({Hexanoyl(4ξ-Me)}-[dN][dY][dW][dOrn][Orn]G[dOrn]WTIGS; ester 9-C), the minimum inhibitory concentration (MIC) in the data set with Escherichia coli [1] is 4 µg/mL (≈ 2.63 µM); in the data set with Escherichia coli [2], 4 µg/mL (≈ 2.63 µM); in the data set with Klebsiella pneumoniae it was 2 µg/mL (≈ 1.32 µM); in the data set on Acinetobacter baumannii, 4 µg/mL (≈ 2.63 µM); in the data set on Pseudomonas aeruginosa it was 8 µg/mL (≈ 5.26 µM); in the data set on Staphylococcus aureus, greater than 32 µg/mL.

In the case of `CC[C@H](C)[C@@H]1NC(=O)[C@@H](NC(=O)[C@H](Cc2c[nH]c3ccccc23)NC(=O)[C@@H](CCCN)NC(=O)CNC(=O)[C@H](CCCN)NC(=O)[C@@H](CCCN)NC(=O)[C@@H](Cc2c[nH]c3ccccc23)NC(=O)[C@@H](Cc2ccc(O)cc2)NC(=O)[C@@H](CO)NC(=O)CCCCCC(C)C)[C@@H](C)OC(=O)CNC(=O)CNC(=O)[C@H](CC(N)=O)NC1=O` ({Octanoyl(7-Me)}-[dS][dY][dW][dOrn][Orn]G[dOrn]WTINGG; ester 9-C), the MIC with Escherichia coli [1] was 2 µg/mL (≈ 1.25 µM); in the data set on Escherichia coli [2], 2 µg/mL (≈ 1.25 µM); with Klebsiella pneumoniae, 2 µg/mL (≈ 1.25 µM); in the data set on Acinetobacter baumannii it was 2 µg/mL (≈ 1.25 µM); in the data set on Pseudomonas aeruginosa, 4 µg/mL (≈ 2.49 µM); with Staphylococcus aureus it was greater than 32 µg/mL.

Take COLISTIN [listing 1 of 2 here]: the Activity in the data set with Erythrocyte was less than 0.1%.

Regarding COLISTIN [listing 2 of 2 here], the MIC in the data set on Escherichia coli [1] is 0.5 µg/mL; in the data set on Escherichia coli [2], 8 µg/mL; in the data set with Klebsiella pneumoniae, 0.5 µg/mL; in the data set with Acinetobacter baumannii, less than 0.25 µg/mL; in the data set with Pseudomonas aeruginosa, 4 µg/mL; in the data set on Staphylococcus aureus it was greater than 32 µg/mL.
